# From ChEMBL document CHEMBL1149815, “New amido derivatives as potential BKCa potassium channel activators. XI” (Eur J Med Chem, 2008)
# How the values were obtained:
# Type in all cases: tissue-based
# [1] = molecular target: Calcium-activated potassium channel subunit alpha-1 (Rattus norvegicus) (UniProt Q62976); assay: (§1) Induction of BK channel mediated vasorelaxation activity in Kcl-induced contraction in Wistar rat aorta
# Outline: (§2)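 Endothelium-denuded thoracic aortic rings from male normotensive Wistar rats (250-350 g), equilibrated 60 min. Denudation was confirmed by acetylcholine relaxation below 10% of KCl tone. Rings were precontracted with 20 mM KCl; at plateau, 3-fold increasing concentrations were added cumulatively. Efficacy was maximal relaxation as % of KCl tone. pIC50 was -log molar concentration halving tone, not derived if efficacy was below 50%. 5-10 experiments.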
# [2] = molecular target: Calcium-activated potassium channel subunit alpha-1 (Rattus norvegicus, UniProt Q62976); assay: as §1; outline: as §2
# [3] = molecular target: Calcium-activated potassium channel subunit alpha-1 (Rattus norvegicus) (UniProt Q62976); assay: Induction of BK channel mediated vasorelaxation activity in Kcl-induced contraction in Wistar rat aorta in presence of IbTX; outline: as §2
# Calcium-activated potassium channel subunit alpha-1, sequence (Q62976 whole entry): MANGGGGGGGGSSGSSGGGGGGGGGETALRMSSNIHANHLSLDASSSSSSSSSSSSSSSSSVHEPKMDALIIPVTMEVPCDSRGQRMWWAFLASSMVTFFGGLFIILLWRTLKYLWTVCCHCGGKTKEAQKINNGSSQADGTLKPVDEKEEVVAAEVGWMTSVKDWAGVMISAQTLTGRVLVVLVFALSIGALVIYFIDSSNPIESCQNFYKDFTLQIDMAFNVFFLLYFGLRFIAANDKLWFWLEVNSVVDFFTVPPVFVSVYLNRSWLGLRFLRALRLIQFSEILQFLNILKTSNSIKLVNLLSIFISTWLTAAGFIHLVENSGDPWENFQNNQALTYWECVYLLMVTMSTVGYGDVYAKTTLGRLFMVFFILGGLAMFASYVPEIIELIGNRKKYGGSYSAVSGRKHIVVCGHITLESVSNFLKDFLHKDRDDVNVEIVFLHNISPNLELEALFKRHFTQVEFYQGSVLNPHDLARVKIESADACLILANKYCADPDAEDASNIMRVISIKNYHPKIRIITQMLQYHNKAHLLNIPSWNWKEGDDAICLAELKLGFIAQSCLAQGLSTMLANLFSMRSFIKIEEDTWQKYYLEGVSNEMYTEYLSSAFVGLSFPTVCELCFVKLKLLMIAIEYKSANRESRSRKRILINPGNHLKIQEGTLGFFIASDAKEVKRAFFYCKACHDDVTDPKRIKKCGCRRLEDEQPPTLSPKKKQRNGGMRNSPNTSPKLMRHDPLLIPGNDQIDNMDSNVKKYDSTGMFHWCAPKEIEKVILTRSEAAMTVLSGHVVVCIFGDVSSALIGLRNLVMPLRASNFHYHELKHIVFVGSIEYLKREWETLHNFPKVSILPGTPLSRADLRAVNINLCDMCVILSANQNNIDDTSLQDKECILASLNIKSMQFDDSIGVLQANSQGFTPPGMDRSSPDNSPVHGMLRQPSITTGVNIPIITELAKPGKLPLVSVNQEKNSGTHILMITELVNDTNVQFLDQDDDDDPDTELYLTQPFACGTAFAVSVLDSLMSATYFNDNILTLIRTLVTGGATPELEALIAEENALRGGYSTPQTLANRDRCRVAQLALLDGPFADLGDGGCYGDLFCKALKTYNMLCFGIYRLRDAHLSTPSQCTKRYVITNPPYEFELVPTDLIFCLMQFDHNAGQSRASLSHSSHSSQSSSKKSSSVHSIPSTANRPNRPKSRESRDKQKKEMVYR
# Calcium-activated potassium channel subunit alpha-1 (Rattus norvegicus), sequence (Q62976 whole entry): as above
SMILES,Emax [1] [%],IC50 [2] [µM],Emax [3] [%]
COc1ccccc1CNC(=O)c1ccccc1OC,16,,
O=C(Cc1ccccc1O)Nc1ccc([N+](=O)[O-])cc1,79,22.9,
O=C(Cc1ccccc1O)NCc1ccccc1[N+](=O)[O-],40,,
O=C(NCc1ccccc1)c1ccccc1O,47,,
O=c1[nH]c2cc(C(F)(F)F)ccc2n1-c1cc(C(F)(F)F)ccc1O,,4.37,
COc1ccccc1CNC(=O)Cc1ccccc1OC,22,,
COc1ccccc1CNC(=O)Cc1ccccc1O,40,,
O=C(Cc1ccccc1C(F)(F)F)Nc1ccccc1F,55,27.5,
Cc1cc([N+](=O)[O-])ccc1NC(=O)Cc1ccccc1O,84,20,32
COc1ccccc1C(=O)NCc1ccccc1,23,,
COc1ccccc1CC(=O)NCc1ccccc1,25,,
COc1ccccc1C(=O)NCc1ccccc1[N+](=O)[O-],29,,
O=C(NCc1ccccc1[N+](=O)[O-])c1ccccc1O,47,,
O=C(Cc1ccccc1O)Nc1ccccc1F,43,,

# More lines, now with the values ahead:
Emax [1] [%],IC50 [2] [µM],Emax [3] [%],SMILES
37,,,COc1ccccc1CC(=O)Nc1cc(Cl)ccc1O
28,,,COc1ccccc1CC(=O)Nc1ccccc1F
21,,,COc1ccccc1CC(=O)Nc1cc([N+](=O)[O-])ccc1OC
61,24.5,,COc1ccccc1CC(=O)Nc1cc(C)ccc1O
29,,,COc1ccccc1CC(=O)Nc1ccc([N+](=O)[O-])cc1
40,,,O=C(Cc1ccccc1O)Nc1ccccc1
82,18.2,,COc1ccc([N+](=O)[O-])cc1NC(=O)Cc1ccccc1O
33,,,O=C(Cc1ccccc1O)NCc1ccccc1
50,,,O=C(Cc1ccccc1C(F)(F)F)Nc1cc(Cl)ccc1O
